Reference: ChEMBL document CHEMBL4665651, “Design, synthesis, and biological evaluation of some novel 4-aminoquinazolines as Pan-PI3K inhibitors” (Bioorg Med Chem, 2019)
pIC50: −log10 of the molar value. Calls of active or inactive are those of the source. No cut-off for these calls is given here.

Columns and labels:
HUVEC = assay: Cytotoxicity against HUVEC cells assessed as reduction in cell viability incubated for 72 hrs by SRB assay; format: cell-based; conditions: Homo sapiens
How it was run: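 Normal cells exposed to a range of compound concentrations for 72 h at 37 °C in 5% CO₂. Cells TCA-fixed and viability read by SRB protein staining, normalized to day-0 and negative-control OD. IC50 from non-linear regression; values are means of triplicate measurements.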

MCF7 [1] = assay: Antiproliferative activity against human MCF7 cells assessed as reduction in cell viability incubated for 72 hrs by SRB assay; format: functional, cell-based; conditions: MCF7, 72 h
How it was run: (§1)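 Cell lines grown at 37 °C in 5% CO₂: A549 in RPMI1640, MCF-7 in DMEM, each with 10% FBS plus penicillin/streptomycin/amphotericin B. Cells exposed to a range of compound concentrations for 72 h, then TCA-fixed and SRB-stained. Growth inhibition = 100 − 100×(OD sample − OD day 0)/(OD negative control − OD day 0). IC50 from non-linear regression of percent growth against concentration.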

[2] = target: Phosphatidylinositol 4,5-bisphosphate 3-kinase catalytic subunit gamma isoform (Homo sapiens, UniProt P48736); assay: Inhibition of PI3Kgamma (unknown origin) using lipid as substrate incubated for 15 mins followed by substrate addition and measured after 60 mins ADPGloTM reagent based assay
Chain of Phosphatidylinositol 4,5-bisphosphate 3-kinase catalytic subunit gamma isoform (P48736 whole entry, canonical isoform): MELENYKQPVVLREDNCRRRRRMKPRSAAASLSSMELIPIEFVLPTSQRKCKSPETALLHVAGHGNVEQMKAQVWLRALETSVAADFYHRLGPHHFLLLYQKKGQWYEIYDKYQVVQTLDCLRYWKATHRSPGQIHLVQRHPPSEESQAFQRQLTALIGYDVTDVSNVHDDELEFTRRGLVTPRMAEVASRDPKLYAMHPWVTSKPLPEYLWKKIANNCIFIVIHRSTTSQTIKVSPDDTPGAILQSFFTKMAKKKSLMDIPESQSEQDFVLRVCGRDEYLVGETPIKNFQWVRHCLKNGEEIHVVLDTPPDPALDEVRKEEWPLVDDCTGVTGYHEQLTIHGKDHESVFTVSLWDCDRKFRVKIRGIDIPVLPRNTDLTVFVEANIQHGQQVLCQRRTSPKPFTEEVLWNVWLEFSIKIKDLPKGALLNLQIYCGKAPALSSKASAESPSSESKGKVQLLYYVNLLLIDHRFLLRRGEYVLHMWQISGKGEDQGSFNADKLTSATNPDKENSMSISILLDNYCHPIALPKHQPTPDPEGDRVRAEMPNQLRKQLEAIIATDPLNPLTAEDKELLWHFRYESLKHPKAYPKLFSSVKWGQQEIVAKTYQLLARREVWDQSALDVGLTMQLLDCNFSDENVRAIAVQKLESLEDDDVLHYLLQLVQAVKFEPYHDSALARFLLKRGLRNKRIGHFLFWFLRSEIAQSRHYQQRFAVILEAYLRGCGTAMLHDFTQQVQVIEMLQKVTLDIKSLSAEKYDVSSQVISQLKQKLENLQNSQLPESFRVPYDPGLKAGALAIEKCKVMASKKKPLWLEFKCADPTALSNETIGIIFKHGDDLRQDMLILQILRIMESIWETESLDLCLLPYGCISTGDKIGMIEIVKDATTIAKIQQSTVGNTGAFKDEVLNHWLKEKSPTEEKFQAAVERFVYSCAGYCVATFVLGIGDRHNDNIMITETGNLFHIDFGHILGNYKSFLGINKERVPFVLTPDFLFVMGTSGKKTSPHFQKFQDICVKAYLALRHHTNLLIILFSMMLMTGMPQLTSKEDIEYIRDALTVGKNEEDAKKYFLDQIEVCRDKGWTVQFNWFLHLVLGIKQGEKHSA
How it was run: (§2)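 ADP-Glo luminescent readout of ADP formed. Isoforms tested: p110α/p85α, p110β/p85α, p120γ and p110δ/p85α, each in PI3K reaction buffer with lipid substrate. Enzyme preincubated with compound for 15 min at room temperature. Reaction started with 250 μM ATP stock and run 60 min at room temperature. ADP-Glo reagent added for 40 min, then detection reagent for 40 min. IC50 from normalized nonlinear dose–response fit.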

MCF7 [3] = assay: Induction of apoptosis in human MCF7 cells assessed as late apoptotic cells at 0.8 uM incubated for 48 hrs by annexin V-FITC and propidium iodide staining based flow cytometry analysis (reference value: 9.2 %); format: functional
MCF7 [4] = assay: Induction of apoptosis in human MCF7 cells assessed as nuclear fragmentation at 0.2 to 0.8 uM incubated for 48 hrs by Hoechst 33342 staining based fluorescence microscopic analysis; format: functional, cell-based; conditions: dose microM 0.2-0.8, time 48.0 hrs
How it was run: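 MCF-7 cells seeded at 2×10⁵ per well in 6-well plates and allowed to settle 12 h. Treated 48 h, with medium-only controls. Stained with Hoechst 33342 for 30 min, washed, and nuclear morphology imaged by fluorescence microscopy.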

[5] = target: Epidermal growth factor receptor (Homo sapiens, UniProt P00533); assay: Inhibition of EGFR (unknown origin) using FAM-labeled peptide as substrate incubated for 10 mins followed by substrate addition and measured after 1 hr by mobility shift assay
Chain of Epidermal growth factor receptor (P00533 whole entry): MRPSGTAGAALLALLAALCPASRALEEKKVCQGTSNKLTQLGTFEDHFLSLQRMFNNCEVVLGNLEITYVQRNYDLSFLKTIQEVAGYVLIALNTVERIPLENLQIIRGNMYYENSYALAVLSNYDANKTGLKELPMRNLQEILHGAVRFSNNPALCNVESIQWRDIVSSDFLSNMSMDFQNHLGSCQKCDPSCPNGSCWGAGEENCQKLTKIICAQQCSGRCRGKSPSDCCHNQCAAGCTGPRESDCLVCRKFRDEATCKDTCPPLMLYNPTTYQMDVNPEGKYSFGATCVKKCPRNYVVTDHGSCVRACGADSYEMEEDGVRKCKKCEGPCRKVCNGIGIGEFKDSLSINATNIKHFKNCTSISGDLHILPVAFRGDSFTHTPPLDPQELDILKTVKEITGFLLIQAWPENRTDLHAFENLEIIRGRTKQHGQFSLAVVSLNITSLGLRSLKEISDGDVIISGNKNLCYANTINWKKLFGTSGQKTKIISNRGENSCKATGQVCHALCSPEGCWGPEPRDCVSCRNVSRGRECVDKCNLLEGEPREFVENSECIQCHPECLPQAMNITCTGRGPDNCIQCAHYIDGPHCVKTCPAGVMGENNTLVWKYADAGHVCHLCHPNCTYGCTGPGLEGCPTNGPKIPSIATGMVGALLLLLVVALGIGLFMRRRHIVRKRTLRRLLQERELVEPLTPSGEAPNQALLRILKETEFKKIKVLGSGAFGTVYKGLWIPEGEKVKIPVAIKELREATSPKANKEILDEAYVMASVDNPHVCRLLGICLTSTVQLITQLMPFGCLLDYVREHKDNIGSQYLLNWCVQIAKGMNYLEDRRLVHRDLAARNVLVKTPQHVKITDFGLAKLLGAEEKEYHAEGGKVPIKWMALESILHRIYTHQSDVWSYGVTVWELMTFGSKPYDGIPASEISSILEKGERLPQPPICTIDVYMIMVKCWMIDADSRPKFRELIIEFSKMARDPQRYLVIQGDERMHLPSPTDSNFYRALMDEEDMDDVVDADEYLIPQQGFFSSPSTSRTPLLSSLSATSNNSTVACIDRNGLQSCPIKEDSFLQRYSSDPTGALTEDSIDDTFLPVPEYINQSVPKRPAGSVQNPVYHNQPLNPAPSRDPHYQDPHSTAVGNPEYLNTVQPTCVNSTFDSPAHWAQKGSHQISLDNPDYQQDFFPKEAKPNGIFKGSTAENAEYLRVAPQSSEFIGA
How it was run: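 Mobility shift assay in 50 mM HEPES pH 7.5, 10 mM MgCl₂, 2 mM DTT, 0.0015% Brij35. Compound in 10-point DMSO dilution, run in duplicate. Enzyme preincubated with compound 10 min at room temperature. FAM-labeled peptide and ATP then added and reaction run at 28 °C for 1 h. Stopped with EDTA buffer; conversion turned into percent inhibition and fitted to a Hill equation for IC50.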

MCF7 [6] = assay: Induction of apoptosis in human MCF7 cells assessed as necrotic cells at 0.4 uM incubated for 48 hrs by annexin V-FITC and propidium iodide staining based flow cytometry analysis (reference value: 0.3 %); format: functional
A549 = assay: Antiproliferative activity against human A549 cells assessed as reduction in cell viability incubated for 72 hrs by SRB assay; format: functional, cell-based; conditions: A549, 72 h; how it was run: as §1
MCF7 [7] = assay: Induction of apoptosis in human MCF7 cells assessed as viable cells at 0.8 uM incubated for 48 hrs by annexin V-FITC and propidium iodide staining based flow cytometry analysis (reference value: 87.7 %); format: functional; conditions: read-out: Activity
[8] = target: Phosphatidylinositol 4,5-bisphosphate 3-kinase catalytic subunit beta isoform (Homo sapiens, UniProt P42338); assay: Inhibition of PI3Kbeta (unknown origin) using lipid as substrate incubated for 15 mins followed by substrate addition and measured after 60 mins ADPGloTM reagent based assay
Chain of Phosphatidylinositol 4,5-bisphosphate 3-kinase catalytic subunit beta isoform (P42338 whole entry, canonical isoform): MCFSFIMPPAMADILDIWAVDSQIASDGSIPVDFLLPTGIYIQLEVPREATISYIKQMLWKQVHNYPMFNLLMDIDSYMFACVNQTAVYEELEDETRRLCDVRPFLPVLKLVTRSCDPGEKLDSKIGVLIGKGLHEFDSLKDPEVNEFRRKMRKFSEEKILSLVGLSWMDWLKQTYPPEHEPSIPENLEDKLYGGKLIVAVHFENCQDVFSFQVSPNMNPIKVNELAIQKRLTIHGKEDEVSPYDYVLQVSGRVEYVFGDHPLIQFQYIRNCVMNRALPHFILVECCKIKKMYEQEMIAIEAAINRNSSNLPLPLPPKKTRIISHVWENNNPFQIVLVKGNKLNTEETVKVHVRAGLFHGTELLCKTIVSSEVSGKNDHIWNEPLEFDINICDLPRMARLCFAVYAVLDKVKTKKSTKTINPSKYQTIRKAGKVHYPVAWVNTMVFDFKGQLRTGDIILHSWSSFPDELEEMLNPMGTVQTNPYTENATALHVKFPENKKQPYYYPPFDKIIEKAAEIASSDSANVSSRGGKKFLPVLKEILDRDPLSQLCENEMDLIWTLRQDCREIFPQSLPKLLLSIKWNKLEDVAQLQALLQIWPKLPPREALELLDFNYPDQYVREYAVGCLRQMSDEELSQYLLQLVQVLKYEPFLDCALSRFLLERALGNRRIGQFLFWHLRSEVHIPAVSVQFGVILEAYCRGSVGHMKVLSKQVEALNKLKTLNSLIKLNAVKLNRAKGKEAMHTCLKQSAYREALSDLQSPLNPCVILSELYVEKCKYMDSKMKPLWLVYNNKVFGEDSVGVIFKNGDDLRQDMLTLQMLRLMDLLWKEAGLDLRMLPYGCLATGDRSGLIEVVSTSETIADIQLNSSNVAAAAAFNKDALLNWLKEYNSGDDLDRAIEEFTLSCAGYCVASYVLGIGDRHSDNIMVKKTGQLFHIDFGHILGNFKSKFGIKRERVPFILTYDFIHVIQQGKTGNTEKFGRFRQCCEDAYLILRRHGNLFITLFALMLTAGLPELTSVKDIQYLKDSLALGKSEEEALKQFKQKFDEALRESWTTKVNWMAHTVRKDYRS
How it was run: as §2, with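 “temperature.” for “temperature. Reaction started with 250 μM ATP stock and run 60 min at room temperature.”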

MCF7 [9] = assay: Inhibition of PI3K in human MCF7 cells assessed as decrease in p-Akt/Akt ratio at 0.1 to 10 uM by Western blot analysis; conditions: dose microM 0.1-10

## COc1ncc(-c2ccc3ncnc(Nc4cnn(CCO)c4)c3c2)cc1NS(=O)(=O)c1ccc(F)cc1F
HUVEC
  pIC50: 4.71
MCF7 [1]
  pIC50: 6.66
[2]
  pIC50: 9.24
MCF7 [3]
  Activity: 22.7%
MCF7 [4]
  Activity: Active
[5]
  pIC50: < 5.00
MCF7 [6]
  Activity: 2.6%
A549
  pIC50: 5.51
MCF7 [7]
  viability at 0.8 µM: 70.3%
[8]
  pIC50: 8.52
MCF7 [9]
  inhibition: Active
